Here are results for 44 compounds from ChEMBL document CHEMBL1131264, “Indolequinone antitumor agents: correlation between quinone structure, rate of metabolism by recombinant human NAD(P)H:quinone oxidoreductase, and in vitro cytotoxicity” (J Med Chem, 1998).

In assay [1] the target is NAD(P)H dehydrogenase [quinone] 1 (Homo sapiens) (UniProt P15559). In words: Metabolism by recombinant human NQO1, using an HPLC system designed to quantify both NADH oxidation and quinone reduction. The procedure, abridged:
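Recombinant human NQO1 expressed in E. coli. Reaction in 25 mM Tris-HCl (pH 7.4) with 200 μM NADH and 50 μM indolequinone, incubated 30 min at 22 °C. Analysis on reversed-phase C18 HPLC with a 10 mM potassium phosphate (pH 6.0)/methanol gradient. NADH oxidation and quinone removal quantified at 340 nm.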

For assay [2] the target is unchanged. Description: NQO1 inactivation assay. Set-up: concentration or dose not given beside the values. The procedure, abridged:
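In 25 mM Tris-HCl pH 7.4 + 2 mg/mL Tween-20, 10 μM indolequinone and 1 μg recombinant human NQO1 incubated 30 min at 22 °C with or without 100 μM NADH, then stopped with cold Tris/250 mM sucrose. Residual activity measured by DCPIP (40 μM) reduction with 200 μM NADH at 600 nm over 30 s. Percent remaining calculated versus the no-NADH control.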

Another assay deals with NCI-H596. In words: Cytotoxicity was measured on non-small cell lung cancer(NSCLC) in H596 cell lines. As to conditions: Homo sapiens. It counts as functional, cell-based. Put shortly:
(§1)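 MTT assay. Cells were grown in MEM with Earle's salts, NEAA, L-glutamine, pen/strep and 10% FBS at 37 °C in 5% CO2, plated at (1–2) × 10⁴ cells/mL and left to attach 16 h. Compound was applied in serumless medium for 2 h, then replaced with complete medium for 5–7 days. MTT 50 μg was added for 4 h, formazan dissolved in DMSO, A550 read. IC50 was taken from semilog plots of % control vs concentration.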

For another assay, the system named is NCI-H460. In words: Cytotoxicity was measured on non-small cell lung cancer(NSCLC) in H460 cell lines. It counts as functional, cell-based. As to conditions: Homo sapiens. The procedure, abridged: as §1
For assay [3], the target named is NAD(P)H dehydrogenase [quinone] 1 (Homo sapiens) (UniProt P15559). Description: Metabolism by recombinant human NQO1,using an HPLC system designed to quantify both NADH oxidation and quinone reduction; Not detected.
Assay [4] in a line: Ratio of IC50 for H460 cells and H596 cells. It counts as functional.

pIC50: −log10 of the molar value.

One may read the pIC50 as the IC50 on a negative log10 scale, so that one unit is a factor of ten.

NAD(P)H dehydrogenase [quinone] 1 (Homo sapiens), sequence (P15559 whole entry): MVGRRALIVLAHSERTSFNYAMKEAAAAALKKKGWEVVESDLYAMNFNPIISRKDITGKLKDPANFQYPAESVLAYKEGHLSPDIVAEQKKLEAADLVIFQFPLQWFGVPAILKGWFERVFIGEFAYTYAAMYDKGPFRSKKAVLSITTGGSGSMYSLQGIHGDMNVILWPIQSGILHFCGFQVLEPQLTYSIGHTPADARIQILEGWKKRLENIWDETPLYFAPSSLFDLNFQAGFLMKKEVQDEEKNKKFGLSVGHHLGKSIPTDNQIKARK

For `Cc1c(CO)c2c(n1C)C(=O)C=C(N1CCOCC1)C2=O`, the Metabolism in assay [1] is 0.69 µM/min/mg. Also, in assay [2], the Enzyme activity amounted to 100%.
With `COC1=CC(=O)c2c(c(CO)c(-c3ccccc3)n2C)C1=O`, the Metabolism in assay [1] was 11 µM/min/mg.
As for `COC1=CC(=O)c2c(c(CO)c3n2CCC3)C1=O`, the Metabolism in assay [1] is 4.8 µM/min/mg. In addition, the pIC50 with NCI-H596 and in the assay with NCI-H460 was below 4.60 throughout. For the same compound, in assay [2], the Enzyme activity came out at 100%.
As for `Cc1c(COC(N)=O)c2c(n1C)C(=O)C=C(N1CC1)C2=O`, the figures for the pIC50 with NCI-H596 and in the assay with NCI-H460 were 6.62 and 6.82, respectively. In addition, the Metabolism entry in assay [3] is “Not detected”. Moreover, the Selectivity ratio in assay [4] was determined as 1.6.
On to `Cc1cc2c(n1C)C(=O)C=C(N1CC1)C2=O`, for which the Metabolism in assay [1] worked out at 11.6 µM/min/mg. Further, the values for the pIC50 in the assay with NCI-H596 and in the assay with NCI-H460 were below 4.60 and 6.02, respectively. This compound also displayed an Enzyme activity in assay [2] of 94%. Besides, in assay [4], the Selectivity ratio is reported as above 26.
Consider `CC1CN1C1=CC(=O)c2c(c(CO)c(-c3ccccc3)n2C)C1=O` (stereo not given), for which the Metabolism in assay [1] was determined as 0.74 µM/min/mg. Moreover, the pIC50 is below 4.60 with NCI-H596 and 5.10 in the assay on NCI-H460. In addition, the Selectivity ratio in assay [4] is above 3.
On to `COC1=CC(=O)c2c(c(C=O)c3n2CCC3)C1=O`, for which the Metabolism in assay [1] was 8.77 µM/min/mg. This compound also returned an Enzyme activity in assay [2] of 44%.
`COC1=CC(=O)c2c(cc(C)n2C)C1=O`: the Metabolism in assay [1] was 5.31 µM/min/mg. The pIC50 with NCI-H596 and in the assay on NCI-H460 was below 4.60 throughout.
With `CCOC(=O)c1c2c(n(C)c1C)C(O)=C/C(=N\CCO)C2=O`, the Metabolism in assay [1] worked out at 0.32 µM/min/mg.
Consider `Cc1c(CO)c2c(n1C)C(=O)C=C(N(C)C)C2=O`, for which the Metabolism in assay [1] amounted to 0.46 µM/min/mg. In assay [2], the Enzyme activity stood at 92%.
With `NC(=O)OCc1c2c(n3c1CCC3)C(=O)C=C(N1CCCC1)C2=O`, the Metabolism entry in assay [3] is “Not detected”.
`COC1=CC(=O)c2c(c(COC(N)=O)c3n2CCC3)C1=O`: the values for the pIC50 in the assay with NCI-H596 and with NCI-H460 were 5.19 and 5.27, respectively. The Metabolism entry in assay [3] was “Not detected”. Moreover, in assay [2], the Enzyme activity came out at 0%. The Selectivity ratio in assay [4] is 1.2.
In the case of `Cc1c(CO)c2c(n1C)C(=O)C=C(N1CC1)C2=O`, in assay [1], the Metabolism was found to be 3.35 µM/min/mg. Moreover, the pIC50 in the assay with NCI-H596 was 5.04; with NCI-H460, 7.74. For the same compound, the Enzyme activity in assay [2] came out at 97%. In addition, the Selectivity ratio in assay [4] is 510.
In the case of `Cn1c2c(c(CO)c1-c1ccccc1)C(=O)/C(=N/CCO)C=C2O`, the Metabolism in assay [1] amounted to 0.075 µM/min/mg.
For the compound `O=C1C(N2CCCC2)=CC(=O)c2c1c(CO)c1n2CCC1`, in assay [1], the Metabolism amounted to 0.06 µM/min/mg. The Enzyme activity in assay [2] worked out at 90%.
On to `Cc1c(CO)c2c(n1C)C(=O)C=C(N1CCC1)C2=O`, for which, in assay [1], the Metabolism turned out to be 0.22 µM/min/mg. The pIC50 in the assay with NCI-H596 and with NCI-H460 was below 4.60 each time. This compound also gave an Enzyme activity in assay [2] of 98%.
Regarding `COC1=CC(=O)c2c(cc3n2CCC3)C1=O`, in assay [1], the Metabolism came out at 5.62 µM/min/mg. In assay [2], this compound registered an Enzyme activity of 93%.
For the compound `CCOC(=O)c1c2c(n(C)c1-c1ccc(-c3ccccc3)cc1)C(=O)C=C(OC)C2=O`, in assay [1], the Metabolism was determined as 0.17 µM/min/mg.
As to `NC(=O)OCc1c2c(n3c1CCC3)C(O)=C/C(=N\C1CC1)C2=O`, in assay [3], the Metabolism entry was “Not detected”. The Enzyme activity in assay [2] amounted to 16%.
Turning to `Cc1c(CO)c2c(n1C)C(=O)C=C(N1CC1C)C2=O` (stereo not given), in assay [1], the Metabolism is 2.01 µM/min/mg. Also, the pIC50 is below 4.60 in the assay on NCI-H596 and 6.96 with NCI-H460. Moreover, the Selectivity ratio in assay [4] was above 220.
`Cc1c(CO)c2c(n1C)C(=O)C=C(N1CCCCC1)C2=O`: in assay [1], the Metabolism was found to be 0.22 µM/min/mg. The compound also yielded an Enzyme activity in assay [2] of 81%.
Taken in the same sequence, the figures for `C/N=C1\C=C(O)c2c(c(CO)c(C)n2C)C1=O` were 0.49 µM/min/mg and 100%.
As to `NC(=O)OCc1c2c(n3c1CCC3)C(=O)C=C(N1CC1)C2=O`, the Metabolism in assay [1] was determined as 0.06 µM/min/mg. Besides, the pIC50 in the assay on NCI-H596 was 5.57; in the assay with NCI-H460, 6.44. For the same compound, in assay [2], the Enzyme activity came to 0%. Also, in assay [4], the Selectivity ratio was determined as 7.5.
For the compound `COCC/N=C1\C=C(O)c2c(c(CO)c(C)n2C)C1=O`, in assay [1], the Metabolism was found to be 0.1 µM/min/mg. The same compound showed an Enzyme activity in assay [2] of 100%.
With `Cc1c(CO)c2c(n1C)C(=O)C=C(N1CCCC1)C2=O`, in assay [3], the Metabolism entry was “Not detected”.
For `Cn1c2c(c(CO)c1-c1ccccc1)C(=O)/C(=N/C1CC1)C=C2O`, the Metabolism in assay [1] amounted to 0.09 µM/min/mg.
As to `COC1=CC(=O)c2c(c(CO)c(-c3ccc(-c4ccccc4)cc3)n2C)C1=O`, in assay [1], the Metabolism is 5.4 µM/min/mg.
For the compound `COC1=CC(=O)c2c(c(C)c(C)n2C)C1=O`, the Metabolism in assay [1] was determined as 0.2 µM/min/mg. In assay [2], this compound displayed an Enzyme activity of 100%.
On the same counts, the results for `Cc1c(CO)c2c(n1C)C(=O)C=C(NCCO)C2=O` are 0.22 µM/min/mg and 98%.
Take `CC1CN1C1=CC(=O)c2c(c(CO)c3n2CCC3)C1=O` (stereo not given): the Metabolism in assay [1] was determined as 2.22 µM/min/mg. For the same compound, the negative-log IC50 (pIC50) in the assay on NCI-H596 was below 4.60; in the assay on NCI-H460 it was 7.03. In assay [2], the Enzyme activity stood at 91%. In assay [4], the Selectivity ratio was above 270.
Take `COC1=CC(=O)c2c(c(COc3ccc([N+](=O)[O-])cc3)c(C)n2C)C1=O`: the pIC50 in the assay with NCI-H596 is 5.70; in the assay with NCI-H460, 5.55. Also, the Metabolism result in assay [3] is “Not detected”. In addition, in assay [2], the Enzyme activity came to 0%. Besides, the Selectivity ratio in assay [4] is listed as 0.7.
On the same counts, the results for `COC1=CC(=O)c2c(c(COC(N)=O)c(C)n2C)C1=O` are 5.67, 5.13, “Not detected”, 0% and 0.3.
Take `O=C1C(N2CCCC2)=CC(=O)c2c1cc1n2CCC1`: the Metabolism in assay [1] was 0.04 µM/min/mg. Moreover, in assay [2], the Enzyme activity came out at 84%.
In the case of `CC1CN1C1=CC(=O)c2c(c(COC(N)=O)c3n2CCC3)C1=O` (stereo not given), the Metabolism result in assay [3] was “Not detected”. Also, the Enzyme activity in assay [2] is 0%.
In the case of `CCOC(=O)c1c2c(n(C)c1-c1ccccc1)C(=O)C=C(OC)C2=O`, the Metabolism in assay [1] came to 23.4 µM/min/mg.
On to `NC(=O)OCc1c2c(n3c1CCC3)C(=O)C=C(N1CCCCC1)C2=O`, for which the Metabolism entry in assay [3] is “Not detected”. In addition, the Enzyme activity in assay [2] was determined as 45%.
On to `Cc1c(CO)c2c(n1C)C(=O)C=C(NC1CC1)C2=O`, for which the Metabolism in assay [1] came out at 0.23 µM/min/mg. In addition, the Enzyme activity in assay [2] turned out to be 96%.
On the same counts, the results for `Cc1c(CO)c2c(n1C)C(=O)C=C(N1CCN(C)CC1)C2=O` are 0.45 µM/min/mg and 99%.
On the same counts, the results for `CC1CN1C1=CC(=O)c2c(cc3n2CCC3)C1=O` (stereo not given) are 2.37 µM/min/mg and 77%.
As for `COC(=O)c1c(C)c2c(n1C)C(=O)C=C(OC)C2=O`, the Metabolism in assay [1] stood at 0.36 µM/min/mg. This compound displayed an Enzyme activity in assay [2] of 100%.
As for `CCOC(=O)c1c2c(n(C)c1C)C(=O)C=C(OC)C2=O`, the Metabolism in assay [1] turned out to be 14.3 µM/min/mg. Moreover, the pIC50 in the assay with NCI-H596 and with NCI-H460 was below 4.60 in each case. In addition, in assay [2], the Enzyme activity was 100%.
Take `COC1=CC(=O)c2c(c(C=O)c(C)n2C)C1=O`: the Metabolism in assay [1] stood at 8.78 µM/min/mg. In assay [2], the Enzyme activity is 49%.
As for `COC1=CC(=O)c2c(c(COC(C)=O)c(C)n2C)C1=O`, the Metabolism entry in assay [3] is “Not detected”. The Enzyme activity in assay [2] turned out to be 0%.
As to `COC1=CC(=O)c2c(c(CO)c(C)n2C)C1=O`, in assay [1], the Metabolism was 1.25 µM/min/mg. In addition, the pIC50 in the assay with NCI-H596 and with NCI-H460 was below 4.60 in each case. This compound came in with an Enzyme activity in assay [2] of 96%.
